Activity calls are given as the source filed them. No cut-off for these calls is given here.
Experiments:
Talaromyces funiculosus [1] = assay: Antifungal activity against Penicillium funiculosum at 2% (w/v) concentration by disc diffusion method; assay type: functional
Outline: (§1)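 Potato dextrose agar plates were seeded with a spore suspension (10⁶ spores/mL). Compounds in acetone at a final 0.5%, 1% or 2% w/v were loaded onto 5 mm filter-paper discs. Plates were incubated at 28 ± 2 °C for four days. Zone diameter was measured after subtracting the acetone-only plate zone, with carbendazim as standard.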

Fusarium oxysporum [2] = assay: Antifungal activity against Fusarium oxysporum at 0.5% (w/v) concentration by disc diffusion method; assay type: functional; outline: as §1
Alternaria macrospora [3] = assay: Antifungal activity against Alternaria macrospora at 2% (w/v) concentration by disc diffusion method; assay type: functional; outline: as §1
Escherichia coli [4] = assay: Antibacterial activity against Escherichia coli at 0.5% (w/v) concentration by after 24 hrs by disc diffusion method; assay type: functional
Outline: (§2)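 Disc diffusion on nutrient agar (pH 7.5 ± 0.2) swabbed with bacterial culture; compounds dissolved in chloroform at 0.125%, 0.25% or 0.5% w/v, soaked onto 5 mm filter paper discs placed on seeded plates. Incubated 35 ± 2 °C, 24 h; inhibition zone diameter (mm) measured, minus zone from solvent-only plate.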

Alternaria macrospora [5] = assay: Antifungal activity against Alternaria macrospora at 1% (w/v) concentration by disc diffusion method; assay type: functional; outline: as §1
Alternaria macrospora [6] = assay: Antifungal activity against Alternaria macrospora at 0.5% (w/v) concentration by disc diffusion method; assay type: functional; outline: as §1
Aspergillus flavus [7] = assay: Antifungal activity against Aspergillus flavus at 1% (w/v) concentration by disc diffusion method; assay type: functional; outline: as §1
Salmonella typhi [8] = assay: Antibacterial activity against Salmonella typhi at 0.125% (w/v) concentration after 24 hrs by disc diffusion method; assay type: functional, Salmonella enterica subsp. enterica serovar Typhi
Outline: (§3)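 Disc diffusion on nutrient agar (pH 7.5 ± 0.2) swabbed with bacteria. Compounds were dissolved in chloroform at a final 0.125%, 0.25% or 0.5% w/v and loaded onto 5 mm filter-paper discs. Plates were incubated at 35 ± 2 °C for 24 h. The inhibition-zone diameter (mm) was reported after subtracting the zone of the solvent-only plate.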

Aspergillus flavus [9] = assay: Antifungal activity against Aspergillus flavus at 2% (w/v) concentration by disc diffusion method; assay type: functional; outline: as §1
Aeromonas hydrophila [10] = assay: Antibacterial activity against Aeromonas hydrophila at 0.25% (w/v) concentration after 24 hrs by disc diffusion method; assay type: functional; outline: as §2
Escherichia coli [11] = assay: Antibacterial activity against Escherichia coli at 0.25% (w/v) concentration after 24 hrs by disc diffusion method; assay type: functional; outline: as §2
Talaromyces funiculosus [12] = assay: Antifungal activity against Penicillium funiculosum at 0.5% (w/v) concentration by disc diffusion method; assay type: functional; outline: as §1
Salmonella typhi [13] = assay: Antibacterial activity against Salmonella typhi at 0.25% (w/v) concentration after 24 hrs by disc diffusion method; assay type: functional, Salmonella enterica subsp. enterica serovar Typhi; outline: as §3
Fusarium oxysporum [14] = assay: Antifungal activity against Fusarium oxysporum at 2% (w/v) concentration by disc diffusion method; assay type: functional; outline: as §1
[15] = Induction of chromosomal aberration in human peripheral blood leukocytes assessed as number of chromatid breaks at 20 ug/mL after 24 hrs; assay type: functional, Leukocyte
Outline: (§4)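 Leukocytes from venous blood of three healthy non-smoking male donors, cultured at 37 °C for 72 h in McCoy's 5a with AB serum and PHA. Compound in 1% acetone was added at 0, 24 or 48 h after culture initiation (72, 48 or 24 h exposure), with water and acetone controls and triplicate cultures. Colchicine was added before harvest, then KCl hypotonic, fixation and Giemsa staining. Gaps and breaks were counted in 350 metaphases per treatment.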

Salmonella typhi [16] = assay: Antibacterial activity against Salmonella typhi at 0.5% (w/v) concentration after 24 hrs by disc diffusion method; assay type: functional, Salmonella enterica subsp. enterica serovar Typhi; outline: as §3
Talaromyces funiculosus [17] = assay: Antifungal activity against Penicillium funiculosum at 1% (w/v) concentration by disc diffusion method; assay type: functional; outline: as §1
Escherichia coli [18] = assay: Antibacterial activity against Escherichia coli at 0.125% (w/v) concentration after 24 hrs by disc diffusion method; assay type: functional; outline: as §2
Aspergillus flavus [19] = assay: Antifungal activity against Aspergillus flavus at 0.5% (w/v) concentration by disc diffusion method; assay type: functional; outline: as §1
[20] = Induction of chromosomal aberration in human peripheral blood leukocytes assessed as number of chromatid gaps at 20 ug/mL after 24 hrs; assay type: functional, Leukocyte; outline: as §4
Aeromonas hydrophila [21] = assay: Antibacterial activity against Aeromonas hydrophila at 0.125% (w/v) concentration after 24 hrs by disc diffusion method; assay type: functional; outline: as §2
Fusarium oxysporum [22] = assay: Antifungal activity against Fusarium oxysporum at 1% (w/v) concentration by disc diffusion method; assay type: functional; outline: as §1
Aeromonas hydrophila [23] = assay: Antibacterial activity against Aeromonas hydrophila at 0.5% (w/v) concentration after 24 hrs by disc diffusion method; assay type: functional; outline: as §2
[24] = Induction of chromosomal aberration in human peripheral blood leukocytes assessed as number of chromatid breaks at 20 ug/mL after 48 hrs; assay type: functional, Leukocyte; outline: as §4
[25] = Induction of chromosomal aberration in human peripheral blood leukocytes assessed as number of chromatid gaps at 20 ug/mL after 48 hrs; assay type: functional, Leukocyte; outline: as §4

| SMILES | inhibition zone (IZ) (Talaromyces funiculosus [1]) [mm] | inhibition zone (IZ) (Fusarium oxysporum [2]) [mm] | inhibition zone (IZ) (Alternaria macrospora [3]) [mm] | inhibition zone (IZ) (Escherichia coli [4]) [mm] | inhibition zone (IZ) (Alternaria macrospora [5]) [mm] | inhibition zone (IZ) (Alternaria macrospora [6]) [mm] | inhibition zone (IZ) (Aspergillus flavus [7]) [mm] | inhibition zone (IZ) (Salmonella typhi [8]) [mm] | inhibition zone (IZ) (Aspergillus flavus [9]) [mm] | inhibition zone (IZ) (Aeromonas hydrophila [10]) [mm] | inhibition zone (IZ) (Escherichia coli [11]) [mm] | inhibition zone (IZ) (Salmonella typhi [13]) [mm] | inhibition zone (IZ) (Fusarium oxysporum [14]) [mm] | Activity [15] [%] | inhibition zone (IZ) (Salmonella typhi [16]) [mm] | inhibition zone (IZ) (Talaromyces funiculosus [17]) [mm] | inhibition zone (IZ) (Aspergillus flavus [19]) [mm] | Activity [20] [%] | inhibition zone (IZ) (Aeromonas hydrophila [21]) [mm] | inhibition zone (IZ) (Fusarium oxysporum [22]) [mm] | other results |
| --- | --- | --- | --- | --- | --- | --- | --- | --- | --- | --- | --- | --- | --- | --- | --- | --- | --- | --- | --- | --- | --- |
| Cc1cccc2c(Cl)c3c(nc12)C=CNN=C3 | 10 | 2 | 10 | 6 | 6 | 3 | 4 | 5 | 8 | 7 | 2 | 7 | 10 | 0.3 | 12 | 3 | 2 | 0.6 | 4 | 6 | Activity (Talaromyces funiculosus [12]): inactive; Activity (Escherichia coli [18]): inactive; inhibition zone (IZ) (Aeromonas hydrophila [23]): 11 mm |
| Cc1ccc(C)c2c(Cl)c3c(nc12)C=CNN=C3 | 17 | 4 | 17 | 9 | 11 | 7 | 9 | 5 | 16 | 8 | 5 | 9 | 15 | 0.9 | 14 | 10 | 4 | 2 | 4 | 11 | Activity [24]: 0.3%; Activity [25]: 0.9%; inhibition zone (IZ) (Talaromyces funiculosus [12]): 5 mm; inhibition zone (IZ) (Escherichia coli [18]): 2 mm; inhibition zone (IZ) (Aeromonas hydrophila [23]): 11 mm |
